Assays:
[1] = target: T1, Cholinesterase (Equus caballus, UniProt P81908); experiment: Inhibition of equine serum butyrylcholinesterase using […] as substrate preincubated for 4.5 mins followed by substrate addition measured after 2.5 mins by Ellman's spectrophotometric method
Procedure, shortened: (§1)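 Ellman assay at 25 °C in phosphate buffer pH 8.0. Enzyme (AChE from human erythrocytes, BChE from equine or human serum; 2.5 units/mL stock with 2 mg/mL BSA) and DTNB (0.3 mM in assay) preincubated with compound from ethanol stocks (1 nM−1 mM in assay). Acetyl- or butyrylthiocholine added (452 μM in assay), absorbance at 412 nm after 2.5 min. Ethanol control, triplicates, IC50 from activity vs log concentration.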

[2] = target: T2, Acetylcholinesterase (Homo sapiens, UniProt P22303); experiment: Inhibition of human acetylcholinesterase using […] as substrate preincubated for 4.5 mins followed by substrate addition measured after 2.5 mins by Ellman's spectrophotometric method; procedure, shortened: as §1
T2 sequence (P22303 whole entry): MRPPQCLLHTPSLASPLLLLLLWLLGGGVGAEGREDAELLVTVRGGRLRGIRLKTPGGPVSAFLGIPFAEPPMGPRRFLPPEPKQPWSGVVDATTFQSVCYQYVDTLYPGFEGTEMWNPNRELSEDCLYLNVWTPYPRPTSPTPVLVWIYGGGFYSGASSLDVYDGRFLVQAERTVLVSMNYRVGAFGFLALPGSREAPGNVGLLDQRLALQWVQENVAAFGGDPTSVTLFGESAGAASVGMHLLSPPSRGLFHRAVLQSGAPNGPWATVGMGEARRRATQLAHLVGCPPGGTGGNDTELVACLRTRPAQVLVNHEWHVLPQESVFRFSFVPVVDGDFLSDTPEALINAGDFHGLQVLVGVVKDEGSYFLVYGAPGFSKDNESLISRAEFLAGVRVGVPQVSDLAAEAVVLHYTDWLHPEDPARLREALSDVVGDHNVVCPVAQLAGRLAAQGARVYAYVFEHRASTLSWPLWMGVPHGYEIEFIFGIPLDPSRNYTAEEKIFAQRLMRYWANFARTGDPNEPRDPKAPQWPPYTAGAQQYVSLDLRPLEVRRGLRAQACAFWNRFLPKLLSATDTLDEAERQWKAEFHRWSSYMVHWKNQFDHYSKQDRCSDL

[3] = target: T1, Cholinesterase; experiment: Inhibition of equine serum butyrylcholinesterase using […] as substrate preincubated for 30 mins followed by substrate addition measured after 2.5 mins by Ellman's spectrophotometric method
Procedure, shortened: as §1, with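 “assay).” for “assay). Acetyl- or butyrylthiocholine added (452 μM in assay), absorbance at 412 nm after 2.5 min.”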

[4] = target: Cholinesterase (Equus caballus) (UniProt P81908); experiment: Pseudo-irreversible inhibition of equine serum butyrylcholinesterase assessed as carbamoylation rate of inhibitor from reversible enzyme inhibitor complex to carbamoylated enzyme using p-nitrophenyl butyrate as substrate preincubated for 5 to 40 mins followed by substrate addition by double reciprocal plot analysis
Cholinesterase (Equus caballus), sequence (P81908 whole entry): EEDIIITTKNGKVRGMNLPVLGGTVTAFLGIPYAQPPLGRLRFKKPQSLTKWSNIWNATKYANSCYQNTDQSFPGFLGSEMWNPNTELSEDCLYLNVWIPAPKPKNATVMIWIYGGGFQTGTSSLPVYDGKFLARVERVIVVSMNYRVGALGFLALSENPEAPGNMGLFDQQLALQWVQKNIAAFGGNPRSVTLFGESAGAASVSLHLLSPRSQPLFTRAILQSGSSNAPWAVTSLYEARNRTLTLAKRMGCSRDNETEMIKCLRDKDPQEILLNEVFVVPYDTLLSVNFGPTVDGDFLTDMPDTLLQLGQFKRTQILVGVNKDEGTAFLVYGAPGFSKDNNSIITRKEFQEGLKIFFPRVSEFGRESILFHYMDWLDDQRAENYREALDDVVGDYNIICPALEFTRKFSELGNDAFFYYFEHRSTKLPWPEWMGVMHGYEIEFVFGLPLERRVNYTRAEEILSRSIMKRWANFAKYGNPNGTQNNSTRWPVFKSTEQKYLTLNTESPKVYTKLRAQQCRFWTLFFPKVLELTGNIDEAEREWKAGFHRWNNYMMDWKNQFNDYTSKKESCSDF

[5] = target: T2, Acetylcholinesterase; experiment: Inhibition of human acetylcholinesterase using […] as substrate at 100 uM preincubated for 4.5 mins followed by substrate addition measured after 2.5 mins by Ellman's spectrophotometric method
[6] = target: Cholinesterase (Equus caballus) (UniProt P81908); experiment: Pseudo-irreversible inhibition of equine serum butyrylcholinesterase assessed as ratio of carbamoylation rate of inhibitor to apparent affinity between enzyme and inhibitor at equilibrium state using p-nitrophenyl butyrate as substrate preincubated for 5 to 40 mins followed by substrate addition by double reciprocal plot analysis
[7] = target: Cholinesterase (Equus caballus) (UniProt P81908); experiment: Pseudo-irreversible inhibition of equine serum butyrylcholinesterase assessed as apparent affinity between enzyme and inhibitor at equilibrium state using p-nitrophenyl butyrate as substrate preincubated for 5 to 40 mins followed by substrate addition by double reciprocal plot analysis
[8] = target: T2, Acetylcholinesterase; experiment: Inhibition of human acetylcholinesterase using […] as substrate at 10 uM preincubated for 4.5 mins followed by substrate addition measured after 2.5 mins by Ellman's spectrophotometric method

T1 sequence (P81908 whole entry): as above

Question: For COc1ccccc1C1N(C)Cc2cc(O)ccc2N1C (stereo not drawn), which IC50 [1] is on record?
Answer: Its IC50 is 9.9 µM.

Question: What about the IC50 [2] of the same compound?
Answer: The IC50 was 193 µM.

Question: For CN1Cc2cc(O)ccc2N(C)C1c1c(Cl)cccc1Cl (stereo not drawn), which IC50 [1] is on record?
Answer: The IC50 was 7.1 µM.

Question: What about the IC50 [2] of the same compound?
Answer: The IC50 was 13.5 µM.

Question: CCCCCCCNC(=O)Oc1ccc2nc(-c3ccccc3)ncc2c1 was tested. Which IC50 [3] did it give?
Answer: The IC50 was 1.8 µM.

Question: What about the K [4] of the same compound?
Answer: Its K is 0.14 min⁻¹.

Question: And the inhibition [5]?
Answer: The inhibition was 22%.

Question: And the Ratio [6]?
Answer: The Ratio was 0.13 µM⁻¹ min⁻¹.

Question: What about the K [7] of the same compound?
Answer: Its K is 1060 nM.

Question: Which IC50 [1] does the source give for Cc1ccc(C2N(C)Cc3cc(O)ccc3N2C)cc1 (stereo not drawn) here?
Answer: The IC50 was 22.6 µM.

Question: What about the IC50 [2] of the same compound?
Answer: The IC50 was 110 µM.

Question: What does the source list for CN1Cc2cc(O)ccc2N(C)C1c1ccc(F)cc1 (stereo not drawn)?
Answer: IC50 [1]: 58.9 µM; IC50 [2]: 143 µM

Question: CCCCCCCNC(=O)Oc1ccc2c(c1)CN(C)C(c1ccc(C(F)(F)F)cc1)N2C (stereo not drawn) was tested. Which IC50 [3] did it give?
Answer: The IC50 was 2.7 µM.

Question: And the K [4]?
Answer: Its K is 0.05 min⁻¹.

Question: And the inhibition [5]?
Answer: The inhibition was 59%.

Question: And the Ratio [6]?
Answer: Its Ratio is 0.07 µM⁻¹ min⁻¹.

Question: And the K [7]?
Answer: Its K is 756 nM.

Question: Which IC50 [3] does the source give for CCCCCCCNC(=O)Oc1ccc2c(c1)CN(C)C(c1ccc(C)cc1)N2C (stereo not drawn) here?
Answer: The IC50 was 0.231 µM.

Question: And the inhibition [5]?
Answer: Its inhibition is 9%.

Question: For CN1Cc2cc(O)ccc2N(C)C1c1cccc2ccccc12 (stereo not drawn), which IC50 [1] is on record?
Answer: Its IC50 is 2.8 µM.

Question: And the IC50 [2]?
Answer: The IC50 was 342 µM.

Question: With CCCCCCCNC(=O)Oc1ccc2c(c1)CN(C)C(c1ccncc1)N2C (stereo not drawn) as the compound, how does the IC50 [3] read?
Answer: Its IC50 is 0.723 µM.

Question: And the inhibition [5]?
Answer: The inhibition was 16%.

Question: Which results are given for CCCCCCCNC(=O)Oc1ccc2c(c1)CN(C)C(c1cccc(OC)c1)N2C (stereo not drawn)?
Answer: IC50 [3]: 0.208 µM; K [4]: 0.18 min⁻¹; inhibition [5]: 10%; Ratio [6]: 0.29 µM⁻¹ min⁻¹; K [7]: 622 nM

Question: With CCCCCCCNC(=O)Oc1ccc2c(c1)CN(C)C(c1cccc(Cl)c1)N2C (stereo not drawn) as the compound, how does the IC50 [3] read?
Answer: The IC50 was 0.096 µM.

Question: And the K [4]?
Answer: The K was 0.16 min⁻¹.

Question: What about the inhibition [5] of the same compound?
Answer: The inhibition was 39%.

Question: And the Ratio [6]?
Answer: Its Ratio is 0.7 µM⁻¹ min⁻¹.

Question: And the K [7]?
Answer: Its K is 227 nM.

Question: For CCCCCCCNC(=O)Oc1ccc2c(c1)CN(C)C(c1cccnc1)N2C (stereo not drawn), which IC50 [3] is on record?
Answer: The IC50 was 0.565 µM.

Question: And the inhibition [5]?
Answer: The inhibition was 18%.

Question: Which IC50 [1] does the source give for CN1Cc2cc(O)ccc2N(C)C1c1ccncc1 (stereo not drawn) here?
Answer: The IC50 was 2.1 µM.

Question: What about the IC50 [2] of the same compound?
Answer: Its IC50 is 242 µM.

Question: CCCCCCCNC(=O)Oc1ccc2c(c1)CN(C)C(c1ccsc1)N2C (stereo not drawn) was tested. Which IC50 [3] did it give?
Answer: The IC50 was 0.022 µM.

Question: What about the inhibition [5] of the same compound?
Answer: Its inhibition is 13%.

Question: What does the source list for CN1Cc2cc(O)ccc2N(C)C1c1cccc(Cl)c1 (stereo not drawn)?
Answer: IC50 [1]: 2.1 µM; IC50 [2]: 242 µM

Question: Which results are given for CN1Cc2cc(O)ccc2N(C)C1c1ccoc1 (stereo not drawn)?
Answer: IC50 [1]: 196 µM; IC50 [2]: 342 µM

Question: Which IC50 [3] does the source give for CCCCCCCNC(=O)Oc1ccc2c(c1)CN(C)C(c1ccccc1C)N2C (stereo not drawn) here?
Answer: Its IC50 is 0.251 µM.

Question: What about the inhibition [8] of the same compound?
Answer: The inhibition was 18%.

Question: For Cc1ccccc1C1N(C)Cc2cc(O)ccc2N1C (stereo not drawn), which IC50 [1] is on record?
Answer: The IC50 was 92.4 µM.

Question: What about the IC50 [2] of the same compound?
Answer: Its IC50 is 143 µM.

Question: What does the source list for CCCCCCCNC(=O)Oc1ccc2c(c1)CN(C)C(c1ccccc1OC)N2C (stereo not drawn)?
Answer: IC50 [3]: 0.238 µM; inhibition [8]: 47%

Question: How did the IC50 [1] turn out when CN1Cc2cc(O)ccc2N(C)C1c1cc[nH]c1 (stereo not drawn) was run?
Answer: The IC50 was 15.3 µM.

Question: What about the IC50 [2] of the same compound?
Answer: Its IC50 is 116 µM.

Question: For CCCCCCCNC(=O)Oc1ccc2c(c1)CN(C)C(c1ccc(Cl)cc1)N2C (stereo not drawn), which IC50 [3] is on record?
Answer: Its IC50 is 0.115 µM.

Question: What about the inhibition [5] of the same compound?
Answer: Its inhibition is 24%.

Question: What does the source list for CCCCCCCNC(=O)Oc1ccc2c(c1)CN(C(C)C)C(c1ccccc1)N2C (stereo not drawn)?
Answer: IC50 [3]: 0.021 µM; K [4]: 0.16 min⁻¹; inhibition [5]: 33%; Ratio [6]: 0.86 µM⁻¹ min⁻¹; K [7]: 186 nM

Question: For CCCCCCCNC(=O)Oc1ccc2c(c1)CN(CCC)C(c1ccccc1)N2C (stereo not drawn), which IC50 [3] is on record?
Answer: The IC50 was 0.04 µM.

Question: And the inhibition [5]?
Answer: Its inhibition is 46%.

Question: Which results are given for CCCCCCCNC(=O)Oc1ccc2c(c1)CN(C)C(c1ccccc1Cl)N2C (stereo not drawn)?
Answer: IC50 [3]: 0.474 µM; inhibition [8]: 48%

Question: For CC(C)N1Cc2cc(O)ccc2N(C)C1c1ccccc1 (stereo not drawn), which IC50 [1] is on record?
Answer: Its IC50 is 55.8 µM.

Question: What about the IC50 [2] of the same compound?
Answer: The IC50 was 253 µM.

Question: Which IC50 [3] does the source give for CCCCCCCNC(=O)Oc1ccc2c(c1)CN(C)C(c1cccc(C)c1)N2C (stereo not drawn) here?
Answer: The IC50 was 0.199 µM.

Question: What about the inhibition [5] of the same compound?
Answer: The inhibition was 27%.

Question: Which IC50 [1] does the source give for CCCN1Cc2cc(O)ccc2N(C)C1c1ccccc1 (stereo not drawn) here?
Answer: The IC50 was 22.8 µM.

Question: And the IC50 [2]?
Answer: Its IC50 is 279 µM.

Question: With CCCCCCCNC(=O)Oc1ccc2c(c1)CN(C)C(c1c(Cl)cccc1Cl)N2C (stereo not drawn) as the compound, how does the IC50 [3] read?
Answer: The IC50 was 0.531 µM.

Question: And the K [4]?
Answer: Its K is 0.23 min⁻¹.

Question: And the Ratio [6]?
Answer: The Ratio was 0.06 µM⁻¹ min⁻¹.

Question: What about the inhibition [8] of the same compound?
Answer: Its inhibition is 33%.

Question: What about the K [7] of the same compound?
Answer: The K was 4120 nM.

Question: Which IC50 [1] does the source give for CN1Cc2cc(O)ccc2N(C)C1c1ccc(Cl)cc1 (stereo not drawn) here?
Answer: Its IC50 is 13.8 µM.

Question: And the IC50 [2]?
Answer: The IC50 was 236 µM.

Question: With CN1Cc2cc(O)ccc2N(C)C1c1ccc(C(F)(F)F)cc1 (stereo not drawn) as the compound, how does the IC50 [1] read?
Answer: Its IC50 is 64.6 µM.

Question: With Cc1cccc(C2N(C)Cc3cc(O)ccc3N2C)c1 (stereo not drawn) as the compound, how does the IC50 [1] read?
Answer: Its IC50 is 17.4 µM.

Question: What about the IC50 [2] of the same compound?
Answer: The IC50 was 437 µM.

Question: How did the IC50 [3] turn out when CCCCCCCNC(=O)Oc1ccc2c(c1)CN(C)C(c1ccoc1)N2C (stereo not drawn) was run?
Answer: The IC50 was 0.083 µM.

Question: What about the inhibition [5] of the same compound?
Answer: Its inhibition is 12%.

Question: Which IC50 [3] does the source give for CCCCCCCNC(=O)Oc1ccc2c(c1)CN(C)C(c1ccc3ccccc3c1)N2C (stereo not drawn) here?
Answer: The IC50 was 0.374 µM.

Question: And the inhibition [8]?
Answer: The inhibition was 5%.

Reference: ChEMBL document CHEMBL3785077 (J Med Chem, 2016)
